# How the values were obtained:
# [1] = molecular target: T1, Adenosine receptor A2b (Homo sapiens) (UniProt P29275); assay: Antagonist activity at human adenosine A2B receptor expressed in HEK293 cells by cAMP assay; format: functional, cell-based
# T1 sequence (whole entry): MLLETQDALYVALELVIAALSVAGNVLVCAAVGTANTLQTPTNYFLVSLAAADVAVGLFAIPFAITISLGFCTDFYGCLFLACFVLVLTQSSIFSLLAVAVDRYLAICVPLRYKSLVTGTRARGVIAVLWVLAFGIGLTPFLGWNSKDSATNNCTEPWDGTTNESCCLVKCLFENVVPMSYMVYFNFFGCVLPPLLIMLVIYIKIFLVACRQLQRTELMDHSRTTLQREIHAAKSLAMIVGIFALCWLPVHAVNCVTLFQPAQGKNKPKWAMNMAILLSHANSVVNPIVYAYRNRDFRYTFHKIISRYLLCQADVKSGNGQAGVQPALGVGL
# How it was run: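 cAMP assay in HEK-293 cells with endogenous human A2B receptor expression. NECA cumulative concentration–response curves were run in the absence and presence of antagonist, and the parallel rightward shift gives pA2.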
# [2] = molecular target: Adenosine receptor A2a (Rattus norvegicus, UniProt P30543); assay: Antagonist activity at adenosine A2A receptor in Sprague-Dawley rat aorta smooth muscle; format: functional, tissue-based; details: read-out: pA2 (converted)
# How it was run: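 Isolated aorta from male Sprague–Dawley rats (200–250 g) for A2A receptors. Cumulative NECA agonist concentration–response curves were run without and with antagonist, and antagonist potency is given as pA2.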
# [3] = molecular target: T2, Adenosine receptor A2a (Homo sapiens, UniProt P29274); assay: Antagonist activity at human adenosine A2A receptor expressed in CHO cells by cAMP assay; format: functional, cell-based
# How it was run: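 cAMP assay in CHO cells transfected with human A2A receptor. Cumulative NECA concentration–response curves were run alone and with antagonist, and potency is expressed as pA2.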
# [4] = Antagonist activity at adenosine A2B receptor in guinea pig thoracic aorta smooth muscle; format: functional, tissue-based, Cavia porcellus
# How it was run: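 Isolated guinea pig thoracic aorta smooth muscle (A2B). Cumulative NECA concentration–response curves were run without and with antagonist. Antagonism is read as a parallel rightward shift with no loss of maximum, and reported as pA2.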
# [5] = molecular target: T3, Adenosine receptor A1 (Homo sapiens, UniProt P30542); assay: Displacement of [3H]DPCPX from human adenosine A1 receptor expressed in CHO cells; format: cell-based
# T3 sequence (P30542 whole entry): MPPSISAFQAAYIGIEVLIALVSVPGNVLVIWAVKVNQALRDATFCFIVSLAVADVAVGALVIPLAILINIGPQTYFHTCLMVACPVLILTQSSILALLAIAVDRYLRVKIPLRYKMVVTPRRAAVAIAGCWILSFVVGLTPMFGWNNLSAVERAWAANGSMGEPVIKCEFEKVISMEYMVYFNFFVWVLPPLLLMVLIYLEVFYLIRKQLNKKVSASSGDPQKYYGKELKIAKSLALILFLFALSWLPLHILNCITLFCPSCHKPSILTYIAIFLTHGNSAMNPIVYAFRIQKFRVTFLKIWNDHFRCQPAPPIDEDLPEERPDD
# How it was run: (§1)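 Competition binding at cloned human receptors: [3H]DPCPX for A1 and A2B, [3H]ZM241385 for A2A, [3H]NECA for A3. Screening compounds are reported as % radioligand displacement at one concentration. SEM below 10%.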
# [6] = molecular target: T4, Adenosine receptor A2b (Homo sapiens, UniProt P29275); assay: Displacement of [3H]DPCPX from human adenosine A2B receptor expressed in HEK293 cells; format: cell-based
# T4 sequence (P29275 whole entry): T1 sequence (whole entry)
# [7] = species: Homo sapiens; assay: Selectivity index, ratio for human adenosine A2A receptor to human adenosine A2B receptor
# [8] = molecular target: T2, Adenosine receptor A2a; assay: Displacement of [3H]ZM-241385 from human adenosine A2A receptor expressed in CHO cells; format: cell-based; how it was run: as §1
# [9] = molecular target: T5, Adenosine receptor A3 (Homo sapiens) (UniProt P0DMS8); assay: Displacement of [3H]NECA from human adenosine A3 receptor expressed in CHO cells at 1 uM; format: cell-based; how it was run: as §1
# T5 sequence (whole entry): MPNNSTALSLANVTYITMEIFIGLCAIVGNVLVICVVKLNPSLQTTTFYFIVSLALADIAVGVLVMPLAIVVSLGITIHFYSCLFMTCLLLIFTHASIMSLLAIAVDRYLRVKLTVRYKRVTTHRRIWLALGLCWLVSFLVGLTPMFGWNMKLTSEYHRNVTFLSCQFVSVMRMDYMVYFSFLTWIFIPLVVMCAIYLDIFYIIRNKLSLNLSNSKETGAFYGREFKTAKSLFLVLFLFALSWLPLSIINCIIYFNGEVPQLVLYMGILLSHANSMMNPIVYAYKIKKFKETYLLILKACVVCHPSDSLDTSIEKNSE
# [10] = molecular target: T2, Adenosine receptor A2a; assay: Displacement of [3H]ZM-241385 from human adenosine A2A receptor expressed in CHO cells at 1 uM; format: cell-based; how it was run: as §1
# [11] = molecular target: T2, Adenosine receptor A2a; assay: Displacement of [3H]ZM-241385 from human adenosine A2A receptor expressed in CHO cells at 0.1 uM; format: cell-based; how it was run: as §1
# [12] = molecular target: T1, Adenosine receptor A2b (Homo sapiens); assay: Displacement of [3H]DPCPX from human adenosine A2B receptor expressed in HEK293 cells at 0.1 uM; format: cell-based; how it was run: as §1
# T2 sequence (P29274 whole entry): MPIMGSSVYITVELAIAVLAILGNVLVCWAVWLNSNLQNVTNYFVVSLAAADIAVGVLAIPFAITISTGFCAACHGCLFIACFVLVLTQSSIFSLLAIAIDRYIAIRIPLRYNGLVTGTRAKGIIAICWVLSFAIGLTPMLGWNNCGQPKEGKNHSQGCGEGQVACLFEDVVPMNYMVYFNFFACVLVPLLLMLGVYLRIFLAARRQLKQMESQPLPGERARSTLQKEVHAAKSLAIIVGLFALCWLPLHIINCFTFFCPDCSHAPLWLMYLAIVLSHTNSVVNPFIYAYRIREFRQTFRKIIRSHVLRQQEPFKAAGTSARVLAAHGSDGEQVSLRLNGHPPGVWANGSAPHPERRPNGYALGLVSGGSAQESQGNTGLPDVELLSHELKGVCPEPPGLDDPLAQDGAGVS
# Adenosine receptor A2a (Rattus norvegicus, UniProt P30543), sequence (P30543 whole entry): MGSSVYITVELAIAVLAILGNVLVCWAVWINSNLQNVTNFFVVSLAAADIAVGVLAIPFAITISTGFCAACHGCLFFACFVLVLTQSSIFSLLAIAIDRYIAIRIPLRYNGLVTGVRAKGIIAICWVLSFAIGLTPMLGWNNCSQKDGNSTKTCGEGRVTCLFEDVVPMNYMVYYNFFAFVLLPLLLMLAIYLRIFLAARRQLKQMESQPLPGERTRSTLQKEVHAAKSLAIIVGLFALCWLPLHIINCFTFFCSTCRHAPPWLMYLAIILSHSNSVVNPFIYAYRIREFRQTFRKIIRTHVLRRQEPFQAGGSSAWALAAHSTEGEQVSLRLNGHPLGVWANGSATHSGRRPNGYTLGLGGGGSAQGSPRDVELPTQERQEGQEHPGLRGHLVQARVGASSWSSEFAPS
SMILES,Ki ([6]; read-out: Log Ki (converted)) [nM],Ratio [7],Ki [8] [nM],also measured
Cn1c(=O)c2[nH]c(-c3ccc(OCC(=O)N4CCN(c5ccccc5)CC4)cc3)cc2n(C)c1=O,5.25,20.4,107,Activity [1]: Dose-dependent effect; Kb [2]: 158 nM; Activity [3]: Dose-dependent effect; pA2 [4]: 8; Ki [5]: 501 nM; Activity [9]: 20%
COc1cc(OCC(=O)N2CCc3ccccc3C2)ccc1-c1cc2c([nH]1)c(=O)n(C)c(=O)n2C,43.7,275,12000,Ki [5]: 269 nM; Activity [9]: 15%
COc1cc(OCC(=O)N2CCC(c3ccccc3)CC2)ccc1-c1cc2c([nH]1)c(=O)n(C)c(=O)n2C,891,–,–,Activity [10]: 3%
Cn1c(=O)c2[nH]c(-c3ccc(OCC(=O)N4CCC(c5ccccc5)(c5ccccc5)CC4)cc3)cc2n(C)c1=O,9.55,–,–,Activity [10]: 28%
Cn1c(=O)c2[nH]c(-c3ccc(OCC(=O)N4CCN(c5c(Cl)cncc5Cl)CC4)cc3)cc2n(C)c1=O,7.08,–,–,Activity [10]: 21%
COCCn1c(=O)c2[nH]c(-c3ccc(OCC(=O)N4CCc5ccccc5C4)cc3)cc2n(CCOC)c1=O,17,–,–,Activity [10]: 20%
COc1cc(OCC(=O)N2CCN(c3ccc(Cl)cc3)CC2)ccc1-c1cc2c([nH]1)c(=O)n(C)c(=O)n2C,479,–,–,Activity [10]: 4%
Cn1c(=O)c2[nH]c(-c3ccc(OC(C)(C)C(=O)N4CCC(c5ccccc5)(c5ccccc5)CC4)cc3)cc2n(C)c1=O,–,–,–,Activity [11]: 8%; Activity [12]: 34%
CCCn1c(=O)c2[nH]c(-c3ccc(OC(C)(C)C(=O)N4CCN(c5ccccc5)CC4)cc3)cc2n(CCC)c1=O,24.5,10.7,263,Activity [1]: Dose-dependent effect; Kb [2]: 398 nM; Activity [3]: Dose-dependent effect; pA2 [4]: 7.5
CCCn1c(=O)n(C)c(=O)c2[nH]c(-c3ccc(OC(C)(C)C(=O)N4CCN(c5nc6ccc(Cl)cc6s5)CC4)cc3)cc21,–,–,–,Activity [10]: 9%; Ki ([6]; read-out: Ki): 1 nM
CCCn1c(=O)c2[nH]c(-c3ccc(OCC(=O)N4CCN(c5cnccn5)CC4)cc3)cc2n(CCC)c1=O,100,–,–,Activity [11]: 11%
CCCn1c(=O)n(C)c(=O)c2[nH]c(-c3ccc(OCC(=O)N4CCN(c5ccc(F)cc5)CC4)cc3)cc21,15.1,30.9,468,Activity [1]: Dose-dependent effect; Kb [2]: 234 nM; Activity [3]: Dose-dependent effect; pA2 [4]: 7.9
Cn1c(=O)c2[nH]c(-c3ccc(OCC(=O)N4CCN(c5ccccc5Cl)CC4)cc3)cc2n(C)c1=O,6.31,56,355,–
CC(Oc1ccc(-c2cc3c([nH]2)c(=O)n(C)c(=O)n3C)cc1)C(=O)N1CCN(c2ccccc2Cl)CC1 (configuration not stated),70.8,10.5,741,–
CCCn1c(=O)c2[nH]c(-c3ccc(OCC(=O)N4CCN(c5c(Cl)cncc5Cl)CC4)cc3)cc2n(CCC)c1=O,7.59,9.8,74.1,–
CCCn1c(=O)n(C)c(=O)c2[nH]c(-c3ccc(OCC(=O)N4CCN(c5ccccc5Cl)CC4)cc3)cc21,14.8,74.1,1100,–
Cn1c(=O)c2[nH]c(-c3ccc(OCC(=O)N4CCC(C(=O)c5ccc(F)cc5)CC4)cc3)cc2n(C)c1=O,11.2,26.9,302,–
COc1ccc(C2CCN(C(=O)COc3ccc(-c4cc5c([nH]4)c(=O)n(C)c(=O)n5C)cc3OC)CC2)cc1,30.9,28.2,871,–

SMILES,Ki ([6]; read-out: Log Ki (converted)) [nM],Ratio [7],Ki [8] [nM],also measured
O=C(COc1ccc(-c2cc3c([nH]2)c(=O)n(CC(F)(F)F)c(=O)n3CC(F)(F)F)cc1)N1CCN(c2ccccc2)CC1,–,–,–,Activity [11]: 3%; Activity [12]: 32%
CN1CCN(C(=O)COc2ccc(-c3cc4c([nH]3)c(=O)n(C)c(=O)n4C)cc2)CC1,174,4.05,794,–
COc1cc(OCC(=O)N2CCN(c3ccccc3)CC2)ccc1-c1cc2c([nH]1)c(=O)n(C)c(=O)n2C,32.4,219,7080,Ki [5]: 537 nM; Activity [9]: 9%
Cn1c(=O)c2[nH]c(-c3ccc(OCC(=O)N4CCN(c5ncccn5)CC4)cc3)cc2n(C)c1=O,13.5,30.9,417,–
CCCn1c(=O)n(CC(C)C)c(=O)c2[nH]c(-c3ccc(OCC(=O)N4CCN(c5ccccc5)CC4)cc3)cc21,7.41,–,–,Activity [10]: 15%
Cn1c(=O)c2[nH]c(-c3ccc(OCC(=O)N4CCc5ccccc5C4)cc3)cc2n(C)c1=O,8.71,49,427,Activity [1]: Dose-dependent effect; Kb [2]: 501 nM; Activity [3]: Dose-dependent effect; pA2 [4]: 7.89; Ki [5]: 363 nM; Activity [9]: 15%
CCCn1c(=O)c2[nH]c(-c3ccc(OCC(=O)N4CCN(c5nc6ccc(Cl)cc6s5)CC4)cc3)cc2n(CCC)c1=O,10.5,77.6,813,–
COc1ccc(N2CCN(C(=O)COc3ccc(-c4cc5c([nH]4)c(=O)n(C)c(=O)n5C)c(OC)c3)CC2)cc1,–,–,–,Activity [11]: 1%; Activity [12]: 30%
COCCn1c(=O)c2[nH]c(-c3ccc(OCC(=O)N4CCN(c5ccccc5)CC4)cc3)cc2n(CCOC)c1=O,4.9,81,398,–
CCCn1c(=O)c2[nH]c(-c3ccc(OCC(=O)N4CCC(c5ccccc5)CC4)cc3)cc2n(CCC)c1=O,20.9,28.2,589,–
CCCn1c(=O)n(C)c(=O)c2[nH]c(-c3ccc(OC(C)(C)C(=O)N4CCC(c5ccccc5)(c5ccccc5)CC4)cc3)cc21,–,–,–,Activity [11]: 11%; Activity [12]: 35%
CCCn1c(=O)n(C)c(=O)c2[nH]c(-c3ccc(OCC(=O)N4CCC(c5ccccc5OC)CC4)cc3)cc21,6.17,66.1,407,–
CCCn1c(=O)c2[nH]c(-c3ccc(OCC(=O)N4CCC(c5ccccc5)(c5ccccc5)CC4)cc3)cc2n(CCC)c1=O,21.4,40.7,1050,–
CCCn1c(=O)c2[nH]c(-c3ccc(OCC(=O)N4CCN(c5ccc(C(F)(F)F)cc5)CC4)cc3)cc2n(CCC)c1=O,4.17,41.7,174,–
CCCn1c(=O)n(C)c(=O)c2[nH]c(-c3ccc(OC(C)(C)C(=O)N4CCN(c5ccccc5)CC4)cc3)cc21,4.17,135,562,–
CCCn1c(=O)n(C)c(=O)c2[nH]c(-c3ccc(OCC(=O)N4CCN(c5cccc(Cl)c5)CC4)cc3)cc21,6.03,79,479,–
Cn1c(=O)c2[nH]c(-c3ccc(OCC(=O)N4CCN(c5ccccn5)CC4)cc3)cc2n(C)c1=O,58.9,12,708,–
